NadD block: inhibitors of S. aureus NadD, primary screen, biochemical, colorimetric, uHTS; AID 602399, 2012; 360,000 tested, 0.78% active; inhibition, % at 20 µM; purified NadD enzyme, colorimetric absorbance read-out; Nicotinate-nucleotide adenylyltransferase NadD (Staphylococcus aureus N315); in the data active means inhibition above about 26%
LMPTP block: LMPTP phosphatase inhibitors, primary screen, biochemical, fluorescence intensity, uHTS; Low molecular weight phosphotyrosine protein phosphatase (Homo sapiens), P24666; recombinant LMPTP-A, OMFP fluorogenic substrate; inhibition, % at 20 µM; 360,000 tested, 0.22% active; AID 651560, 2012;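 active means compounds that cut the enzyme signal by at least half of the control window in the single-dose screen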
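Material: LMPTP-A; amount: 0.625 nM enzyme; doses: single 20 µM dose; times: reaction 50 min, room temperature, dark; technique: fluorescence intensity of OMFP turnover product; benchmarks: no-enzyme and uninhibited controls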
Scp-1 inhibitor: Scp-1 phosphatase inhibitors, primary screen, biochemical, colorimetric, uHTS. Carboxy-terminal domain RNA polymerase II polypeptide A small phosphatase 1 (Homo …. Recombinant Scp1, phosphopeptide, malachite green phosphate absorbance. inhibition, % at 20 µM. 340,000 tested, 0.88% active. AID 493091, 2011;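 active means inhibition above about 50% at 20 µM, limit read from the data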
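Test system: SCP-1 phosphatase catalytic domain, residues 76-261; measured by: colorimetric phosphate reagent with accelerator and stabiliser, absorbance at 630 nm; timing: enzyme reaction 45 min at room temperature, colour 5 min, stabilisation 30 min; also added: Phosphorylated 17-residue peptide substrate; compound dosing: one concentration, 20 µM, with 1.0% DMSO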
DNMT1 block: human DNMT1 methyltransferase inhibitors, primary screen, biochemical, molecular beacon, fluorescence, HinP1I cleavage, uHTS; DNA (cytosine-5)-methyltransferase 1 (Homo sapiens), P26358; inhibition (reported as % activation of signal), % at 10 µM; 360,000 tested, 0.83% active; AID 588458, 2011; in the data active means inhibition above about 50%
SUMO1 PPI mod: modulators of SUMO1 protein-protein interactions, primary screen, biochemical, uHTS; 360,000 tested, 0.33% active; AID 602429, 2012; Small ubiquitin-related modifier 1 (Homo sapiens), P63165; SUMO1 binding to a labelled peptide, TR-FRET, 1 h; inhibition, % at 20 µM; in the data active means inhibition above about 37%
STEP inh: STEP phosphatase inhibitors, primary screen, biochemical, fluorescence intensity, uHTS | recombinant STEP, OMFP fluorogenic substrate | inhibition, % at 20 µM | 360,000 tested, 0.25% active;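 active means inhibition at 20 µM, scaled per plate between control wells, above about 37%, limit read from the data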
Target sequence (P54829 whole entry, looked up): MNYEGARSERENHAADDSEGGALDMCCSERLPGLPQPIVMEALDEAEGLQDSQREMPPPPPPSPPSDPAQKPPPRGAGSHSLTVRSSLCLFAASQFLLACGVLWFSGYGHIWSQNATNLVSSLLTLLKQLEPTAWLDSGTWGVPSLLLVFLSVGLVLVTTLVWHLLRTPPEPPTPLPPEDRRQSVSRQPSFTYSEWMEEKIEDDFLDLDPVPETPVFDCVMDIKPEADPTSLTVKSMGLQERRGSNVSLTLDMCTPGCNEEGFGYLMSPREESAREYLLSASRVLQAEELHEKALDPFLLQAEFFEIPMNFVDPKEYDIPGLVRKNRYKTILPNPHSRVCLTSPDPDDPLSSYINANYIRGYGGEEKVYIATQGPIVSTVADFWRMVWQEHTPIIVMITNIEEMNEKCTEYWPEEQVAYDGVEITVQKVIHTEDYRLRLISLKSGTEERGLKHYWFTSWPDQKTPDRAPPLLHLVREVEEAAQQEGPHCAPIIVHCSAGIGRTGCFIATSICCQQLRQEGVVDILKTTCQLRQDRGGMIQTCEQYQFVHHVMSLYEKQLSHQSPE
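Also added – OMFP at 25 µM · Test system – STEP tyrosine phosphatase · Technique – FITC-channel fluorescence of OMFP product · Schedule – 20 min at room temperature, dark · Evaluation – control-normalized % inhibition with plate pattern correction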
DNMT1 inh conf: DNMT1 methyltransferase inhibitor retest, confirmation, biochemical, molecular beacon, fluorescence, single concentration; AID 602385, 2012; inhibition, % at 10 µM; 2,300 tested, 8% active; DNMT1 molecular beacon HinP1I cleavage; shares compounds with DNMT1 block;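 active means average inhibition of at least 30% in the single-concentration confirmation test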
Beacon interf: counter-screen for DNMT1 inhibitors: spectral interference. shares compounds with DNMT1 block. DNMT1 molecular beacon spectral interference counterscreen, fluorescence 485/520. activation (fluorescence interference), % at 10 µM. 2,300 tested, 1% active. AID 602387;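 active means activation of at least 30% at 10 µM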;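 further: DNMT1 catalytic domain with a HinP1I cleavage step and a FAM/dabcyl DNA beacon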
Hits are given with their value. Only some compounds are listed: those with a hit (about 2.4% of all), similar ones and a draw of the others.

`C=CCn1c(N)c(C(=O)OC(C)CC)c2nc3ccccc3nc21` (stereo unspecified) gave NadD block inactive, LMPTP block inactive, Scp-1 inhibitor inactive, DNMT1 block 70, SUMO1 PPI mod inactive, STEP inh inactive, DNMT1 inh conf inactive and Beacon interf inactive.
For C[C@@H](NC(=O)[C@@H]1CCCN1C(=O)[C@@H]1CCCN1C(=O)OC(C)(C)C)c1ccccc1 the results were NadD block inactive, LMPTP block inactive and SUMO1 PPI mod inactive.
Cc1cc2oc3ccc(NCCCn4ccnc4)cc3c(=O)c2cc1C was read as NadD block inactive, LMPTP block inactive, Scp-1 inhibitor inactive, DNMT1 block 56, SUMO1 PPI mod inactive, STEP inh inactive, DNMT1 inh conf inactive and Beacon interf inactive.
Screening Cc1ccc(CNC(=O)CSc2ccsc2[N+](=O)[O-])cc1 returned NadD block inactive, LMPTP block inactive, Scp-1 inhibitor inactive, DNMT1 block inactive, SUMO1 PPI mod inactive and STEP inh inactive.
O=C(CCN1C(=O)/C(=C\C=C\c2ccccc2)SC1=S)Nc1ccccc1C(=O)O was read as NadD block inactive, LMPTP block inactive, Scp-1 inhibitor inactive, DNMT1 block 75, SUMO1 PPI mod inactive, STEP inh inactive, DNMT1 inh conf inactive and Beacon interf inactive.
Screening O=C(OCC(=O)N1CCCC1)c1c(Cl)cccc1Cl returned NadD block inactive, LMPTP block inactive, Scp-1 inhibitor inactive, DNMT1 block inactive, SUMO1 PPI mod inactive and STEP inh inactive.
For CC12CCC3c4ccc(O)c([N+](=O)[O-])c4CCC3C1CCC2=O (stereo unspecified) the results were NadD block inactive, LMPTP block inactive, DNMT1 block 78, SUMO1 PPI mod inactive, STEP inh inactive, DNMT1 inh conf inactive and Beacon interf inactive.
`O=C(C[C@@H]1C/C=C\C[C@@H](Cc2ccc(F)cc2)C(=O)OC[C@@H](Cc2ccccc2)NC1=O)N[C@H](CO)Cc1ccccc1` gave NadD block inactive, LMPTP block inactive, Scp-1 inhibitor inactive, DNMT1 block 68, SUMO1 PPI mod inactive, STEP inh inactive, DNMT1 inh conf inactive and Beacon interf inactive.
`O=C(COC(=O)CCN1C(=O)/C(=C\C=C\c2ccccc2)SC1=S)Nc1ccc(Br)cc1` gave NadD block inactive, LMPTP block inactive, Scp-1 inhibitor inactive, DNMT1 block 67, SUMO1 PPI mod inactive, STEP inh inactive, DNMT1 inh conf inactive and Beacon interf inactive.
CCOc1ccccc1-n1nnnc1SCC(=O)N(C)C1CCS(=O)(=O)C1 (stereo unspecified) was read as NadD block inactive, LMPTP block inactive, DNMT1 block inactive, SUMO1 PPI mod inactive and STEP inh inactive.
Cc1ccc(NC(=O)COC(=O)CCCC2=NS(=O)(=O)c3ccccc3N2)cc1C was read as NadD block inactive, LMPTP block inactive, Scp-1 inhibitor inactive, DNMT1 block inactive, SUMO1 PPI mod inactive and STEP inh inactive.
Cc1c(Cl)cnc(NC(=O)COC(=O)c2ccc([N+](=O)[O-])s2)c1Cl was read as NadD block inactive, LMPTP block inactive, Scp-1 inhibitor inactive, DNMT1 block 63.3, SUMO1 PPI mod inactive, STEP inh inactive, DNMT1 inh conf inactive and Beacon interf inactive.
NC(=O)c1nsc(C(=O)N(CC(=O)NCc2ccccc2)c2ccc(F)cc2)c1N was read as NadD block inactive, LMPTP block inactive, Scp-1 inhibitor inactive, DNMT1 block inactive, SUMO1 PPI mod inactive and STEP inh inactive.

Compound activity deposited in PubChem by Sanford-Burnham Center for Chemical Genomics.
